From ChEMBL document CHEMBL3352082, “Pyrazole derivatives as potent inhibitors of c-Jun N-terminal kinase: synthesis and SAR studies” (Bioorg Med Chem, 2014)

Assays:
[1] = target: c-Jun N-terminal kinase, JNK (Homo sapiens, UniProt P45983+P53779+P45984); experiment: Inhibition of JNK (unknown origin); type: protein assay
[2] = target: Mitogen-activated protein kinase 8 (Homo sapiens, UniProt P45983); experiment: Inhibition of FLAG-tagged JNK-1 (unknown origin) transfected in African green monkey COS cells by SDS-PAGE analysis; type: cell-based
Procedure, shortened: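 COS cells transfected with FLAG-tagged JNK-1 and exposed to 0.5 M sorbitol for 30 min to activate JNK-1. FLAG-JNK immunoprecipitated with GST-ATF2 substrate, and the precipitate pretreated with compound and incubated in buffer B. Phosphorylated substrate separated by SDS–PAGE, visualized by autoradiography and quantified by Cerenkov counting through a kinase profiler service.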

Rattus norvegicus [3] = experiment: Antiinflammatory activity in po dosed rat paw edema model assessed as inhibition of carrageenan-induced paw edema administered 1 hr prior to carrageenan challenge measured after 1 hr
Rattus norvegicus [4] = experiment: Antiinflammatory activity in po dosed rat paw edema model assessed as inhibition of carrageenan-induced paw edema administered 1 hr prior to carrageenan challenge measured after 2 hrs
Rattus norvegicus [5] = experiment: Antiinflammatory activity in po dosed rat paw edema model assessed as inhibition of carrageenan-induced paw edema administered 1 hr prior to carrageenan challenge measured after 4 hrs
Rattus norvegicus [6] = experiment: Antiinflammatory activity in po dosed rat paw edema model assessed as inhibition of carrageenan-induced paw edema administered 1 hr prior to carrageenan challenge measured after 3 hrs
Rattus norvegicus [7] = experiment: Antiinflammatory activity in po dosed rat paw edema model assessed as inhibition of carrageenan-induced paw edema […] measured after 1 hr; type: functional
Procedure, shortened: (§1)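 Rats given test compounds as an oral suspension; 1 h later 1% carrageenan injected into the subplantar region of the right paw. Paw volume read by digital plethysmometer at 1, 2, 3 and 4 h. Reported as mean paw volume (mL) ± SEM with % inhibition; significance p <0.01 / p <0.05. Method after Winter et al.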

Rattus norvegicus [8] = experiment: Antiinflammatory activity in po dosed rat paw edema model assessed as inhibition of carrageenan-induced paw edema […] measured after 4 hrs; type: functional; procedure, shortened: as §1
Rattus norvegicus [9] = experiment: Antiinflammatory activity in po dosed rat paw edema model assessed as inhibition of carrageenan-induced paw edema […] measured after 2 hrs; type: functional; procedure, shortened: as §1
Rattus norvegicus [10] = experiment: Antiinflammatory activity in po dosed rat paw edema model assessed as inhibition of carrageenan-induced paw edema […] measured after 3 hrs; type: functional; procedure, shortened: as §1
Rattus norvegicus [11] = experiment: Antiinflammatory activity in rat paw edema model assessed as inhibition of carrageenan-induced paw edema at 50 mg/kg, po administered 1 hr post carrageenan challenge measured after 2 hrs; type: functional; conditions: in the assay text read “1 hr prior to carrageenan challenge” for “1 hr post carrageenan challenge”; procedure, shortened: as §1
Rattus norvegicus [12] = experiment: Antiinflammatory activity in rat paw edema model assessed as inhibition of carrageenan-induced paw edema at 50 mg/kg, po administered 1 hr post carrageenan challenge measured after 3 hrs; type: functional; conditions: in the assay text read “1 hr prior to carrageenan challenge” for “1 hr post carrageenan challenge”; procedure, shortened: as §1
Rattus norvegicus [13] = experiment: Antiinflammatory activity in rat paw edema model assessed as inhibition of carrageenan-induced paw edema at 50 mg/kg, po administered 1 hr post carrageenan challenge measured after 1 hr; type: functional; conditions: in the assay text read “1 hr prior to carrageenan challenge” for “1 hr post carrageenan challenge”; procedure, shortened: as §1
Rattus norvegicus [14] = experiment: Antiinflammatory activity in rat paw edema model assessed as inhibition of carrageenan-induced paw edema at 50 mg/kg, po administered 1 hr prior to carrageenan challenge measured after 4 hrs

Chain of Mitogen-activated protein kinase 8 (P45983 whole entry): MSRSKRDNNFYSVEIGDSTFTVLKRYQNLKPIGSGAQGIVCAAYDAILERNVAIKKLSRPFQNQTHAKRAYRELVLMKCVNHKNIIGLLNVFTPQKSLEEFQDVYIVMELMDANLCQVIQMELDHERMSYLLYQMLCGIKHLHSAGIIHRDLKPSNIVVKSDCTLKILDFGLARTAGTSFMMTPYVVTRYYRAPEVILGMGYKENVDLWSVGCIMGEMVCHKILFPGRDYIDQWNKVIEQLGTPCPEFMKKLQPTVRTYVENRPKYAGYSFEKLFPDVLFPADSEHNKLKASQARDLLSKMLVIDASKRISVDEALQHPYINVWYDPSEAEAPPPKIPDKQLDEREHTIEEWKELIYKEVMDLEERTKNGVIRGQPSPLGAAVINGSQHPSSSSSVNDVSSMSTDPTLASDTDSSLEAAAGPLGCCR

SMILES | IC50 [2] | inhibition (INH) (Rattus norvegicus [3]) | inhibition (INH) (Rattus norvegicus [4]) | inhibition (INH) (Rattus norvegicus [5]) | inhibition (INH) (Rattus norvegicus [6]) | further results
c1ccc2c(-c3ccncc3)n[nH]c2c1 |  |  |  |  |  | pIC50 [1]: 5.8
O=C(Nc1ccccc1)c1cc(-c2ccccc2)[nH]n1 | 9.6 µM | 32.48% | 35.02% | 30.58% | 45.64% | 
O=C(Nc1cc(Cl)ccc1Cl)c1cc(-c2ccccc2)[nH]n1 | 6.2 µM | 31.02% | 40.16% | 18.9% | 45.47% | 
O=C(Nc1ccc([N+](=O)[O-])cc1)c1cc(-c2ccccc2)[nH]n1 | 9.8 µM | 89.24% | 94.31% | 68.7% | 92.56% | 
COc1ccc(NC(=O)c2cc(-c3ccccc3)[nH]n2)cc1 | 8.1 µM | 33.3% | 79.54% | 66.44% | 81.08% | 
O=C(Nc1ccc(O)cc1)c1cc(-c2ccccc2)[nH]n1 |  | 22.11% | 43.24% | 16.64% | 23.28% | 
O=C(Nc1ccc(Br)cc1)c1cc(-c2ccccc2)[nH]n1 | 5.9 µM | 42.16% | 46.31% | 38.22% | 51.4% | 
O=C(Nc1ccc(Cl)c(F)c1)c1cc(-c2ccccc2)[nH]n1 | 3.1 µM | 68.81% | 72.7% | 64.22% | 90.54% | 
Cc1cc(C)c(NC(=O)c2cc(-c3ccccc3)[nH]n2)c(C)c1 | 11.9 µM | 53.65% | 45.6% | 26.8% | 44.24% | 
CC(=O)c1cccc(NC(=O)c2cc(-c3ccccc3)[nH]n2)c1 | 6.9 µM | 41.3% | 56.7% | 56.8% | 74.32% | 
O=C(NCc1ccccc1)c1cc(-c2ccccc2)[nH]n1 | 9.1 µM | 35.48% | 53.4% | 25.66% | 48.64% | 
O=C(NCc1ccc(Cl)c(Cl)c1)c1cc(-c2ccccc2)[nH]n1 | 5.8 µM | 45.16% | 44.31% | 10.11% | 27.02% | 
O=C(NCc1ccc(F)cc1)c1cc(-c2ccccc2)[nH]n1 | 2.9 µM | 67.86% | 70.27% | 54.66% | 75.27% | 
COc1ccc(CNC(=O)c2cc(-c3ccccc3)[nH]n2)cc1 | 6.1 µM | 41.93% | 39.77% | 16.46% | 32.43% | 
COc1ccc(CNC(=O)c2cc(-c3ccccc3)[nH]n2)cc1OC | 5.8 µM | 54.83% | 46.59% | 24.8% | 43.24% | 
O=C(NCc1ccco1)c1cc(-c2ccccc2)[nH]n1 | 2.8 µM | 73.11% | 81.81% | 66.33% | 91.89% | 
COc1ccc(-c2cc(NC(=O)c3cc(-c4ccccc4)[nH]n3)no2)cc1 | 3.2 µM | 68.81% | 72.72% | 71.66% | 90.54% | 
CC(C)(C)c1cc(NC(=O)c2cc(-c3ccccc3)[nH]n2)no1 |  | 68.6% | 70.6% | 41.7% | 52.8% | 
O=C(Nc1ccc2[nH]c(S)nc2c1)c1cc(-c2ccccc2)[nH]n1 | 2.9 µM | 94.62% | 95.45% | 74.15% | 91.62% | 
O=C(Nc1nccs1)c1cc(-c2ccccc2)[nH]n1 | 6.8 µM | 45.31% | 51.06% | 31.4% | 54.65% | 
O=C(NC1CC1)c1cc(-c2ccccc2)[nH]n1 | 6.2 µM | 69.89% | 85.22% | 55.87% | 88.13% | 
CC(NC(=O)c1cc(-c2ccccc2)[nH]n1)c1cccc2ccccc12 (configuration not stated) |  |  |  |  |  | inhibition (INH) (Rattus norvegicus [7]): 61.29%; inhibition (INH) (Rattus norvegicus [8]): 50.64%; inhibition (INH) (Rattus norvegicus [9]): 73.86%; inhibition (INH) (Rattus norvegicus [10]): 74.32%
O=C(Nc1ccccn1)c1cc(-c2ccccc2)[nH]n1 | 8.9 µM | 33.3% | 79.54% | 64.26% | 81.08% | 
O=C(O)Cc1ccccc1Nc1c(Cl)cccc1Cl [DICLOFENAC SODIUM] |  |  |  |  |  | inhibition in vivo at 50 mg/kg (Rattus norvegicus [11]): 36%; inhibition in vivo at 50 mg/kg (Rattus norvegicus [12]): 47%; inhibition in vivo at 50 mg/kg (Rattus norvegicus [13]): 23%; inhibition in vivo at 50 mg/kg (Rattus norvegicus [14]): 51%
